# Screening results (PubChem)
# SR-BI uptake up = SR-BI HDL lipid transfer activation | CHO ldlA[mSR-BI] cells, DiI-HDL uptake fluorescence, 3 h; 100 = double the neutral-control signal | activation, % at 12.5 µM | actives 0.096% (n = 320,000);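 active = mean replicate activation of at least 60% and every replicate at or above 60%; inconclusive = mean or all-replicate condition met, but not both; inactive = mean below 60% and not all replicates reaching 60%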;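 also: 0% = median plate neutral-control signal and 100% = twice that signal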
#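 Material – SR-BI-overexpressing, LDLR-lacking CHO cells · Medium – BSA-supplemented, HEPES-buffered Ham's F12, pH 7.4 · Doses – single concentration · Times – compound with DiI-HDL co-incubation, 3 h at 37 °C · Measured by – bottom-read fluorescence, 550/595 nm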
# dFosB activator = activators of mouse delta FosB homodimer. P13346. purified delta FosB, TAMRA-CDK5 oligo fluorescence polarization; percent of positive-control signal above neutral wells. activation, % at 25 µM. actives 0.99% (n = 340,000). AID 493131;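 active = mean activation above about 17%, with every replicate also reaching it, limit read from the data, passing the limit was not always enough; inconclusive = only one of the two conditions met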
# Target sequence (P13346 whole entry, looked up): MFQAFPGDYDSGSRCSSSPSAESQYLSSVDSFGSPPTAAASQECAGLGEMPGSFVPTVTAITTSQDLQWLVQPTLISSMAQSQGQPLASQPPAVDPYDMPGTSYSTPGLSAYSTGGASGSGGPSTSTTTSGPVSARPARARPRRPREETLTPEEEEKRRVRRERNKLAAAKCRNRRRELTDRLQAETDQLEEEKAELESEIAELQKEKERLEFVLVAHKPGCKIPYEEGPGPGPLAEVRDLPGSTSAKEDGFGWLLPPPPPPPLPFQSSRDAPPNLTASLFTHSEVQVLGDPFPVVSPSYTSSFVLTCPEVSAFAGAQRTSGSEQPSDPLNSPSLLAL
# CDK5 inh = blocks human CDK5/p35 kinase activity | actives 0.01% (n = 330,000) | Recombinant CDK5/p35, ADP-Glo luminescence, 60 min | AID 488839 | Q00535+Q15078 | inhibition, % at 10 µM;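 active = highest replicate inhibition of at least 50% and at least 75% of replicates reaching 50%; inconclusive = only one of the two criteria met; inactive = both criteria failed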;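 also: plate controls were DMSO neutral control for no effect and GW8510 at 10 µM for full effect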
# SR-BI HDL uptake = inhibitors of mouse SR-BI mediated HDL lipid uptake; ldlA[mSR-BI] CHO cells, DiI-HDL uptake fluorescence, 3 h; inhibition, % at 12.5 µM; actives 0.96% (n = 320,000); AID 488896;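 active = mean replicate inhibition of at least 70% and a set share of replicates each scoring 70 or more; inconclusive = meets just one of the two criteria; inactive = fails both criteria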;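 also: 0% = median of neutral control wells and 100% = median of positive control wells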
# PKA-R2B act = activates the human PKA-R2B holoenzyme complex. actives 0.079% (n = 340,000). activation, % at 11.4 µM. PKA-R2B holoenzyme dissociation, Cy5-IP20 fluorescence polarization; R2B truncated from residue 108, S112A mutant; 0% DMSO only, 100% 113 µM cGMP;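 active = activation above a cutoff set at the mean over all compounds plus 3 SD, cut at about 18% in these data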;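 also: higher means more holoenzyme dissociation and a rise in polarization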
# PKA-R1A activ = PKA-R1A complex activation; PKA-R1A dissociation, Cy5-IP20 fluorescence polarization; scaled: DMSO 0%, 113 µM cGMP 100%; activation, % at 11.4 µM; AID 504707; actives 0.083% (n = 340,000);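 active = percent activation above the mean of all tested compounds plus 3 SD, cut at about 19% in these data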;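 also: higher means more PKAc released from R1A so a rise in polarization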
# Starred values were filed as active, the others as inactive; ? = inconclusive; . = no result given. Shown are actives, neighbours in structure and some others; about 2.1% of the full set was active somewhere.
SMILES,SR-BI uptake up,dFosB activator,CDK5 inh,SR-BI HDL uptake,PKA-R2B act,PKA-R1A activ
Cc1ccc(NC(=O)c2ccc(Cl)c(S(=O)(=O)Nc3c(C)n(C)n(-c4ccccc4)c3=O)c2)cc1Cl,-73,-13,-1,73*,-4,8
CCCCC(=O)Nc1nc(C)c(-c2csc(Nc3cc(Cl)ccc3OC)n2)s1,-88,-6,1,88*,1,-5
CC(C)Sc1nc2c(c(=O)n1C)SC(C)C2 (stereo not drawn),183*,-3,2,-183,-6,1
Cc1nc(N2CCC(C)CC2)c2nnn(Cc3ccccc3)c2n1,-81,-3,-3,81*,-12,-5
CC1=CC(C)(C)N2C(=O)C3(NCCc4c3[nH]c3ccccc43)c3cc(C)cc1c32 (stereo not drawn),-88,2,1,88*,-5,7
COc1c2c(cc3oc(=O)c4c5ccc(O)cc5oc4c13)OC(C)(C)CC2,-89,6,-1,89*,16,1
CC(CCc1ccccc1)NC(=O)COC(=O)c1ccc(NC(=O)CC#N)cc1 (stereo not drawn),-19,-6,1,19,-10,-5
CCOC(=O)c1[nH]c2ccc(F)cc2c1NC(=O)c1cc(OC)c(OC)c(OC)c1,-71,3,0,71*,1,5
CCc1nnc(NC(=O)c2nc(S(=O)(=O)Cc3ccccc3)ncc2Cl)s1,10,-5,0,-10,-10,2
CCOC(=O)c1nnn(-c2ccc([N+](=O)[O-])cc2)c1C,1,4,-2,-1,1,9
COc1ccc(CC(=O)NCCc2ccc(OC)c(OC)c2)cc1,8,-3,1,-8,2,-5
NC1(CO)COC(c2ccccc2)OC1 (stereo not drawn),.,.,.,.,0,-4
Cc1cc(=O)n2nc(N3CCCC(C(=O)NCc4cccc(Br)c4)C3)sc2n1 (stereo not drawn),18,4,-1,-18,8,-11
COc1cccc(C(=O)NCC2(c3ccccc3)CCCC2)c1OC,2,-1,1,-2,-7,-5
CCCCC(=O)Nc1nc(C)c(-c2csc(Nc3cc(OC)ccc3OC)n2)s1,-83,8,0,83*,-17,0
CN(C)c1ccc(/C=N/NC(=O)c2cc(-c3ccc4c(c3)OCO4)n[nH]2)cc1,-10,7,0,10,10,-1
O=C(COc1ccccc1)Nc1cccc(S(=O)(=O)N2CCCC2)c1,8,-5,3,-8,-2,0
CC(Oc1cc2oc(=O)c3c(c2cc1Cl)CCC3)C(=O)NCc1cccnc1 (stereo not drawn),-86,-1,.,86*,-6,1
CCOc1ccccc1NC(=O)CN1CCN(Cc2ccccc2)CC1,12,-7,2,-12,0,6
CCOc1ccccc1N1CCN(c2nc3ccccc3nc2C(C#N)C(=O)OC)CC1 (stereo not drawn),-75,-18,-1,75*,1,-3
COC(=O)[C@]1(CC(C)C)N[C@H](c2ccc(-c3ccc(F)cc3)c(OC)c2)[C@@H]2C(=O)N(C)C(=O)[C@@H]21,-89,-7,-2,89*,-10,-2
CCOc1ccccc1N1C(=O)CC(Sc2ccccc2N)C1=O (stereo not drawn),.,.,.,.,-5,-7
O=C(CN1CCOCC1)Nc1ccc(OCc2ccccc2)cc1,15,-7,2,-15,1,-3
Cc1ccccc1N(C(=O)c1snc(C(N)=O)c1N)C(C)C(=O)NC1CCCCC1 (stereo not drawn),-83,-6,-2,83*,3,-8
CCN1CCN(CCCN(Cc2ccco2)C(=S)Nc2ccc(Cl)c(C)c2)CC1,-1,3,-1,1,-4,-3
SMILES,SR-BI uptake up,dFosB activator,CDK5 inh,SR-BI HDL uptake,PKA-R2B act,PKA-R1A activ
CC1CC(N(C(=O)c2ccc(Cl)cc2)c2ccccc2)c2ccccc2N1C(=O)c1ccco1 (stereo not drawn),-4,1,-1,4,2,1
Cc1cccc(NC(=O)CN(CC2CCCO2)C(=O)c2cc(S(=O)(=O)N(C)C)ccc2F)c1C (stereo not drawn),27,-3,-2,-27,-9,0
CCC1=NN(C(=O)c2ccc([N+](=O)[O-])cc2)C(O)(c2ccccc2)C1 (stereo not drawn),-82,-1,1,82*,10,-6
CCN1/C(=C\c2ccc3cc(C)ccc3[n+]2CC)Sc2cc(C)c(C)cc21,-85,1,5,85*,-6,-1
Cc1ccc(NC(=S)c2nc3ccccc3[nH]2)c(C)c1,-62,3,-1,62,-13,-16
CCCCN(CC)CCNC(=O)c1cc2c(=O)[nH]c3ccccc3c2s1,-88,-16,1,88*,9,-3
Cc1ccc2nc(C(Cl)(Cl)Cl)nc(N/N=C/c3ccc([N+](=O)[O-])cc3)c2c1,-91,3,0,91*,-3,-1
CCOC(=O)N1CCN(S(=O)(=O)c2ccc(C(=O)NNc3nc4ccc(Cl)cc4s3)cc2)CC1,-128,15,-1,128*,-12,-7
CCn1c(O)c(/C=C2\C=Nc3ccccc32)sc1=Nc1ccccc1,-80,2,-1,80*,-8,-20
O=c1cc(Cn2ccnc2)c2cc(O)ccc2o1,-78,-2,2,78*,0,-9
COc1cc2ccccc2cc1C(=O)NC1CCCC1,-34,1,1,34,0,6
O=C(N/N=C/c1c[nH]c2ccccc12)c1cccc([N+](=O)[O-])c1,-12,-3,-2,12,-6,-8
COC(=O)c1ccc(NC(=O)c2cccc(N3C(=O)C4C5C=CC(C6CC56)C4C3=O)c2)cc1 (stereo not drawn),.,28*,-4,24,-7,-7
CCCNc1c(NS(=O)(=O)c2ccc(C)c(C)c2)c(=O)oc2ccccc12,6,2,0,-6,-3,-6
COc1ccc(-c2csc(N(CC3CCCO3)C(=O)c3ccc(C)cc3)n2)cc1 (stereo not drawn),-77,-4,0,77*,-7,0
O=C(Nc1ccnn1C1CCN(CCCc2ccccc2)CC1)c1ccccc1Cl,5,-11,0,-5,-2,-5
COC(=O)C(C)Oc1ccc(Cc2ncc(C(F)(F)F)cc2Cl)cc1 (stereo not drawn),-5,3,-3,5,6,-12
COc1ccc2nc(C)c3c(c2c1)OC(C(C)(Cl)Br)C3 (stereo not drawn),-71,-5,-1,71*,4,-6
COc1cc(/C=N/NC(=O)c2cccnc2)ccc1OC(=O)c1ccc2c(c1)OCO2,0,1,1,0,2,7
